ChEMBL document CHEMBL3872222, “Synthesis of novel curcuminoids accommodating a central β-enaminone motif and their impact on cell growth and oxidative stress” (Eur J Med Chem, 2016)
In brackets after ≈: the same amount, converted by molar mass.

Assays:
EA.hy 926 [1] = assay: Effect on oxidative stress in human EAhy926 cells assessed as intracellular ROS level at 10 uM after overnight incubation by DCFH-DA staining based fluorescence assay relative to control; format: functional
In short: (§1)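 Cells grown in DMEM+glutamax, 1% NEAA, 1% P/S, 10% FBS; seeded 20000/well, treated at confluency overnight in serum-free medium, DMSO under 0.1% final. Loaded with 20 μM DCFH-DA 30 min at 37 °C, 10% CO2; washed, phenol red-free medium 1 h, then serum-free medium; fluorescence ex 485/em 535 nm. Percent of untreated; two-tailed unequal-variance t-test, n≥6.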

EA.hy 926 [2] = assay: Effect on oxidative stress in human EAhy926 cells assessed as intracellular ROS level at 1 uM after overnight incubation by DCFH-DA staining based fluorescence assay relative to control; format: functional; in short: as §1
[3] = Growth inhibition of human HT-29 cells assessed as mitochondrial activity measured after 72 hrs by MTT assay; format: functional, cell-based; conditions: HT-29, 72 h
In short: (§2)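 Seeded 20000 cells/well in DMEM+glutamax, NEAA, P/S, FBS; after 1 day treated 1, 5, 10, 25 μM in serum-free medium (DMSO under 0.1%) for 3 days. MTT (5 mg/ml in PBS) 2 h at 37 °C, 10% CO2 in dark; formazan dissolved in DMSO, absorbance 570 nm; triplicate; IC50 derived.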

[4] = Growth inhibition of CHOK1 cells assessed as mitochondrial activity measured after 72 hrs by MTT assay; format: functional, cell-based; conditions: Cricetulus griseus, CHO-K1, 72 h; in short: as §2
Caco-2 [5] = assay: Effect on oxidative stress in undifferentiated human Caco2 cells assessed as intracellular ROS level at 10 uM after overnight incubation by DCFH-DA staining based fluorescence assay relative to control; format: functional; in short: as §1
HT-29 [6] = assay: Effect on oxidative stress in human HT-29 cells assessed as intracellular ROS level at 1 uM after overnight incubation by DCFH-DA staining based fluorescence assay relative to control; format: functional; in short: as §1
[7] = Solubility of the compound in serum-free DMEM assessed as compound concentration required for crystal formation measured after 1 day by microscopic analysis; format: physicochemical; conditions: 24 h
In short: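 Compound at 0, 0.5, 1, 5, 10, 25 and 50 μM in serum-free DMEM incubated 1 day at 37 °C, 10% CO2, then examined for crystal formation.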

[8] = Growth inhibition of undifferentiated human Caco2 cells assessed as mitochondrial activity measured after 72 hrs by MTT assay; format: functional, cell-based; conditions: Caco-2, 72 h; in short: as §2
[9] = Growth inhibition of differentiated human Caco2 cells measured after 72 hrs by SRB assay; format: cell-based; conditions: Caco-2, 72 h
In short: (§3)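 20000 cells/well treated after 1 day at 1, 5, 10, 25 μM, serum-free, for 3 days. Fixed with 50% TCA 1 h at 4 °C, stained 30 min with 0.4% sulforhodamine B in 1% acetic acid, rinsed with 1% acetic acid, dye dissolved in 10 mM Tris, absorbance 490 nm; triplicate; IC50 derived.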

[10] = Growth inhibition of human EAhy926 cells measured after 72 hrs by SRB assay; format: cell-based; conditions: EA.hy 926, 72 h; in short: as §3
[11] = Growth inhibition of human EAhy926 cells assessed as mitochondrial activity measured after 72 hrs by MTT assay; format: cell-based; conditions: EA.hy 926, 72 h; in short: as §2
[12] = Antioxidant activity assessed as inhibition of DPPH radical activity at 1 uM measured after 30 mins under dark conditions by spectrophotometric analysis relative to control; format: functional
[13] = Growth inhibition of CHOK1 cells measured after 72 hrs by SRB assay; format: functional, cell-based; conditions: Cricetulus griseus, CHO-K1, 72 h; in short: as §3
HT-29 [14] = assay: Effect on oxidative stress in human HT-29 cells assessed as intracellular ROS level at 10 uM after overnight incubation by DCFH-DA staining based fluorescence assay relative to control; format: functional; in short: as §1
[15] = Antioxidant activity assessed as trolox equivalent of ferric ion reducing activity using Fe3+-TPTZ by measuring Fe2+-TPTZ formation after 4 mins by UV-vis spectrophotometry based FRAP assay; format: functional
In short: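 FRAP reagent: 300 mM acetate buffer, 10 mM TPTZ in ethanol and 20 mM FeCl3 (in dilute HCl) combined 10:1:1, TPTZ and iron freshly made. Sample mixed 1:9 with reagent; absorbance 593 nm after 4 min. Expressed as trolox equivalents per μM from slope of linear plot versus analog concentration.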

CHO [16] = assay: Effect on oxidative stress in CHO cells assessed as intracellular ROS level at 10 uM after overnight incubation by DCFH-DA staining based fluorescence assay relative to control; format: functional, Cricetulus griseus; in short: as §1
[17] = Growth inhibition of undifferentiated human Caco2 cells measured after 72 hrs by SRB assay; format: functional, cell-based; conditions: Caco-2, 72 h; in short: as §3
[18] = Growth inhibition of differentiated human Caco2 cells assessed as mitochondrial activity measured after 72 hrs by MTT assay; format: cell-based; conditions: Caco-2, 72 h; in short: as §2
[19] = Growth inhibition of human HT-29 cells measured after 72 hrs by SRB assay; format: functional, cell-based; conditions: HT-29, 72 h; in short: as §3
CHO [20] = assay: Effect on oxidative stress in CHO cells assessed as intracellular ROS level at 1 uM after overnight incubation by DCFH-DA staining based fluorescence assay relative to control; format: functional, Cricetulus griseus; in short: as §1
Caco-2 [21] = assay: Effect on oxidative stress in undifferentiated human Caco2 cells assessed as intracellular ROS level at 1 uM after overnight incubation by DCFH-DA staining based fluorescence assay relative to control; format: functional; in short: as §1

SMILES	Activity (EA.hy 926 [1])	Activity (EA.hy 926 [2])	IC50 [3]	IC50 [4]	Activity (Caco-2 [5])	Activity (HT-29 [6])	solubility [7]	IC50 [8]	IC50 [9]	IC50 [10]	IC50 [11]	inhibition [12]	IC50 [13]	Activity (HT-29 [14])	Activity [15]	Activity (CHO [16])	IC50 [17]	IC50 [18]	IC50 [19]	Activity (CHO [20])	further results
O=C(/C=C(/C=C/c1ccc(O)cc1)NC1CCCCC1)/C=C/c1ccc(O)cc1	299%	129%	4 µM	9.2 µM	82%	77%	5 µM (≈ 1.95 µg/mL)	7.8 µM	> 25 µM	4.2 µM	3.3 µM	0.03%	11.6 µM	80%	0.56 µMequiv/µM	150%	6.9 µM	> 25 µM	5.9 µM	111%	Activity (Caco-2 [21]): 97%
O=C(/C=C/c1ccc(O)cc1)CC(=O)/C=C/c1ccc(O)cc1 [BISDEMETHOXYCURCUMIN]	103%	92%	> 25 µM	> 25 µM	83%	75%	25 µM (≈ 7.71 µg/mL)	> 25 µM	> 25 µM	> 25 µM	> 25 µM	0.02%	> 25 µM	69%	0.28 µMequiv/µM	105%	> 25 µM	> 25 µM	> 25 µM	101%	Activity (Caco-2 [21]): 98%
CC(C)CNC(=C\C(=O)/C=C/c1ccc(O)cc1)/C=C/c1ccc(O)cc1	119%	100%	20.1 µM	17.9 µM	82%	77%	25 µM (≈ 9.09 µg/mL)	23 µM	> 25 µM	> 25 µM	> 25 µM	0.02%	23.7 µM	75%	0.19 µMequiv/µM	97%	18.5 µM	> 25 µM	22.5 µM	109%	Activity (Caco-2 [21]): 100%
COc1cc(/C=C/C(=O)/C=C(/C=C/c2ccc(OC(C)=O)c(OC)c2)NCC(C)C)ccc1OC(C)=O	240%	104%	> 25 µM	> 25 µM	77%	95%	5 µM (≈ 2.54 µg/mL)	> 25 µM	> 25 µM	> 25 µM	> 25 µM	0%	> 25 µM	96%	0.04 µMequiv/µM	111%	> 25 µM	> 25 µM	> 25 µM	111%	Activity (Caco-2 [21]): 96%
C=CCNC(=C\C(=O)/C=C/c1ccc(O)c(OC)c1)/C=C/c1ccc(O)c(OC)c1	267%	124%	> 25 µM	7.4 µM	76%	99%	25 µM (≈ 10.2 µg/mL)	> 25 µM	> 25 µM	> 25 µM	> 25 µM	0.1%	> 25 µM	84%	1.14 µMequiv/µM	104%	> 25 µM	> 25 µM	24.6 µM	115%	Activity (Caco-2 [21]): 89%
CCCCNC(=C\C(=O)/C=C/c1ccc(O)c(OC)c1)/C=C/c1ccc(O)c(OC)c1	439%	110%	19.7 µM	7 µM	83%	99%	5 µM (≈ 2.12 µg/mL)	> 25 µM	> 25 µM	> 25 µM	> 25 µM	0.08%	20.4 µM	98%	1.29 µMequiv/µM	110%	23.8 µM	> 25 µM	21.2 µM	129%	Activity (Caco-2 [21]): 91%
COc1cc(/C=C/C(=O)/C=C(/C=C/c2ccc(O)c(OC)c2)NC2CCCCC2)ccc1O	191%	91%	> 25 µM	24.7 µM	63%	80%	25 µM (≈ 11.2 µg/mL)	> 25 µM	> 25 µM	> 25 µM	> 25 µM	0.13%	> 25 µM	74%	0.83 µMequiv/µM	122%	5.1 µM	> 25 µM	> 25 µM	137%	Activity (Caco-2 [21]): 88%
CCCNC(=C\C(=O)/C=C/c1ccc(O)c(OC)c1)/C=C/c1ccc(O)c(OC)c1	141%	78%	22.7 µM	> 25 µM	88%	88%	50 µM (≈ 20.5 µg/mL)	> 25 µM	> 25 µM	> 25 µM	> 25 µM	0.1%	> 25 µM	92%	0.87 µMequiv/µM	118%	22 µM	> 25 µM	> 25 µM	116%	Activity (Caco-2 [21]): 97%
COc1cc(/C=C/C(=O)/C=C(/C=C/c2ccc(OC(C)=O)c(OC)c2)NC2CCCCC2)ccc1OC(C)=O	113%	101%	> 25 µM	10.1 µM	62%	96%	5 µM (≈ 2.67 µg/mL)	9.7 µM	> 25 µM	> 25 µM	> 25 µM	0.01%	> 25 µM	94%	0.04 µMequiv/µM	122%	4.4 µM	> 25 µM	> 25 µM	89%	Activity (Caco-2 [21]): 89%
COc1cc(/C=C/C(=O)/C=C(/C=C/c2ccc(O)c(OC)c2)NCC(C)C)ccc1O	100%	83%	24.5 µM	> 25 µM	74%	91%	25 µM (≈ 10.6 µg/mL)	> 25 µM	> 25 µM	> 25 µM	> 25 µM	0.09%	> 25 µM	92%	0.89 µMequiv/µM	118%	> 25 µM	> 25 µM	24 µM	104%	Activity (Caco-2 [21]): 91%
COc1cc(/C=C/C(=O)CC(=O)/C=C/c2ccc(OC(C)=O)c(OC)c2)ccc1OC(C)=O	189%	114%	> 25 µM	> 25 µM	90%	79%	0.5 µM (≈ 0.226 µg/mL)	> 25 µM	> 25 µM	> 25 µM	> 25 µM	0%	> 25 µM	76%	0.03 µMequiv/µM	112%	> 25 µM	> 25 µM	> 25 µM	128%	Activity (Caco-2 [21]): 93%
